{"source": "ChEMBL document CHEMBL1152701", "about": "“Design, synthesis and biological evaluation of novel dual inhibitors of acetylcholinesterase and beta-secretase” (Bioorg Med Chem, 2009)", "key": {"[1]": {"target": "T1, Beta-secretase 1 (Homo sapiens, UniProt P56817)", "T1 sequence (P56817 whole entry)": "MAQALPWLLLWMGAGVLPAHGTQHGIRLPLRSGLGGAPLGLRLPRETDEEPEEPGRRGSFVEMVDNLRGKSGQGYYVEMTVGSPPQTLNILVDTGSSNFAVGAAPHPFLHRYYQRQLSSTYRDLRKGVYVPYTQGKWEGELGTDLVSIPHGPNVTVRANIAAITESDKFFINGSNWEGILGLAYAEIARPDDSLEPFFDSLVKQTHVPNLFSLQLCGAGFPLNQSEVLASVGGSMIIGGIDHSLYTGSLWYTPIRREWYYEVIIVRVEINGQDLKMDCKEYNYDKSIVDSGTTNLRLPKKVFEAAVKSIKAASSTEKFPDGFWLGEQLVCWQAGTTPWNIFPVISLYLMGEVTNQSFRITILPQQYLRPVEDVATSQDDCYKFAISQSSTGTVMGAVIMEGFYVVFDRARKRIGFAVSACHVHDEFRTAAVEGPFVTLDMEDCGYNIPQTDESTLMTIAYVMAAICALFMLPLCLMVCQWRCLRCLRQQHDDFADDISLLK", "assay": "Inhibition of BACE1 in HEK293 cells transfected with human betaAPP695 mutant assessed as inhibition of amyloid beta (1 to 40) production after 24 hrs by ELISA", "type": "cell-based", "summary_of_the_method": "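HEK293 cells stably carrying APP695 with Swedish double mutation, grown in DMEM plus 10% heat-inactivated FBS. Compounds added at seeding at several concentrations, 24 h at 37 °C, 5% CO2. Secreted Aβ1-40 in conditioned medium quantified by colorimetric sandwich ELISA.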"}, "[2]": {"target": "T1, Beta-secretase 1", "assay": "Inhibition of human recombinant C-terminal histidine-tagged BACE1 expressed in baculovirus-infected insect cells by FRET assay"}, "[3]": {"system": "Mus musculus", "assay": "Decrease in amyloid beta (1 to 40) production in transgenic mouse transfected with human APP695 Swedish double mutant at 10 nmol, intracerebroventricularly after 4 hrs by ELISA relative to control", "type": "functional", "design": "scale not given: the % may be the effect or the level left", "summary_of_the_method": "(§1)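 The vehicle control was distilled H2O. After 4 h, hemispheres were isolated on ice and Aβ1-40 was measured by colorimetric human Aβ1-40 ELISA against vehicle-treated mice. Data are means ± SD; independent t-test.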"}, "[4]": {"system": "PC-12", "assay": "Cell protective activity against H2O2-induced cell injury in rat PC12 cells assessed as cell viability at 1 to 10 uM pretreated for 2 hrs measured after 24 hrs by MTT assay", "type": "functional, cell-based", "summary_of_the_method": "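PC12 cells seeded at 1 × 10^5 cells per mL in DMEM with 10% heat-inactivated bovine calf serum, used 24 h later. Compounds dissolved in 2% DMSO then diluted in PBS; 2 h pretreatment, H2O2 for 30 min, then fresh phenol red-free DMEM. Viability by MTT reduction 24 h later, absorbance 570 and 630 nm. Means ± SD, one-way ANOVA with Duncan's test.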"}, "[5]": {"system": "Mus musculus", "assay": "Decrease in amyloid beta (1 to 40) production in transgenic mouse transfected with human APP695 Swedish double mutant at 8 nmol, intracerebroventricularly after 4 hrs by ELISA relative to control", "type": "functional", "design": "scale not given: the % may be the effect or the level left", "summary_of_the_method": "as §1"}}, "note": "The source made the active and inactive calls. No cut-off for these calls is given here."}
{"smiles": "C[C@@H](NC(=O)c1cc(C(=O)N[C@@H](Cc2ccccc2)C(O)C(=O)NCC2CCN(Cc3ccccc3)CC2)cc(N(C)S(C)(=O)=O)c1)c1ccc(F)cc1", "note": "(mixture of isomers)", "values": [{"measurement": "IC50", "setting": "[1]", "result": "< 1000", "unit": "nM"}]}
{"smiles": "CC(C)C[C@H](NC(=O)c1cc(C(=O)N[C@H](C)c2ccc(F)cc2)cc(N(C)S(C)(=O)=O)c1)[C@@H](O)C[C@@H](C)C(=O)NN1CCN(Cc2ccccc2)CC1", "values": [{"measurement": "IC50", "setting": "[1]", "result": "< 1000", "unit": "nM"}]}
{"smiles": "CC(C)C[C@H](NC(=O)c1cc(C(=O)N[C@H](C)c2ccc(F)cc2)cc(N(C)S(C)(=O)=O)c1)[C@@H](O)C[C@@H](C)C(=O)NCCC1CCN(Cc2ccccc2)CC1", "values": [{"measurement": "IC50", "setting": "[2]", "result": 1340, "unit": "nM"}, {"measurement": "IC50", "setting": "[1]", "result": "< 1000", "unit": "nM"}]}
{"smiles": "CC(C)C[C@H](NC(=O)c1cc(C(=O)N[C@H](C)c2ccccc2)cc(N(C)S(C)(=O)=O)c1)[C@@H](O)C[C@@H](C)C(=O)NN1CCN(Cc2ccccc2)CC1", "values": [{"measurement": "IC50", "setting": "[1]", "result": "< 1000", "unit": "nM"}]}
{"smiles": "C[C@@H](NC(=O)c1cccc(C(=O)N[C@@H](Cc2ccccc2)[C@H](O)CNCCC2CCN(Cc3ccccc3)CC2)c1)c1ccc(F)cc1", "values": [{"measurement": "IC50", "setting": "[1]", "result": "< 1000", "unit": "nM"}]}
{"smiles": "C[C@@H](NC(=O)c1cc(C(=O)N[C@@H](Cc2ccccc2)C(O)C(=O)NC2CCN(Cc3ccccc3)CC2)cc(N(C)S(C)(=O)=O)c1)c1ccccc1", "note": "(mixture of isomers)", "values": [{"measurement": "IC50", "setting": "[1]", "result": "< 1000", "unit": "nM"}]}
{"smiles": "CCCN(CCC)C(=O)c1cc(C(=O)N[C@@H](Cc2ccccc2)[C@H](O)CNCCC2CCN(Cc3ccccc3)CC2)cc([N+](=O)[O-])c1", "values": [{"measurement": "IC50", "setting": "[1]", "result": "< 1000", "unit": "nM"}]}
{"smiles": "CC(C)C[C@H](NC(=O)c1cc(C(=O)N[C@H](C)c2ccc(F)cc2)cc(N(C)S(C)(=O)=O)c1)[C@@H](O)C[C@@H](C)C(=O)NC1CCN(Cc2ccccc2)CC1", "values": [{"measurement": "IC50", "setting": "[2]", "result": 1500, "unit": "nM"}, {"measurement": "IC50", "setting": "[1]", "result": "< 1000", "unit": "nM"}]}
{"smiles": "C[C@@H](NC(=O)c1cc(C(=O)N[C@@H](Cc2ccccc2)[C@H](O)CNC2CCN(Cc3ccccc3)CC2)cc(N(C)S(C)(=O)=O)c1)c1ccccc1", "values": [{"measurement": "Activity", "setting": "[3]", "result": 23, "unit": "%"}, {"measurement": "IC50", "setting": "[2]", "result": 511, "unit": "nM"}, {"measurement": "IC50", "setting": "[1]", "result": 54.6, "unit": "nM"}, {"measurement": "Activity", "setting": "[4]", "result": "Active"}]}
{"smiles": "CCCN(CCC)C(=O)c1cc(C(=O)N[C@@H](Cc2ccccc2)C(O)C(=O)NCCC2CCN(Cc3ccccc3)CC2)cc([N+](=O)[O-])c1", "note": "(mixture of isomers)", "values": [{"measurement": "IC50", "setting": "[1]", "result": "< 1000", "unit": "nM"}]}
{"smiles": "C[C@@H](NC(=O)c1cccc(C(=O)N[C@@H](Cc2ccccc2)[C@H](O)CNCCC2CCN(Cc3ccccc3)CC2)c1)c1ccccc1", "values": [{"measurement": "IC50", "setting": "[1]", "result": "< 1000", "unit": "nM"}]}
{"smiles": "C[C@@H](NC(=O)c1cc(C(=O)N[C@@H](Cc2ccccc2)C(O)C(=O)NCC2CCN(Cc3ccccc3)CC2)cc(N(C)S(C)(=O)=O)c1)c1ccccc1", "note": "(mixture of isomers)", "values": [{"measurement": "IC50", "setting": "[1]", "result": "< 1000", "unit": "nM"}]}
{"smiles": "C[C@@H](NC(=O)c1cc(C(=O)N[C@@H](Cc2ccccc2)C(O)C(=O)NC2CCN(Cc3ccccc3)CC2)cc(N(C)S(C)(=O)=O)c1)c1ccc(F)cc1", "note": "(mixture of isomers)", "values": [{"measurement": "IC50", "setting": "[1]", "result": "< 1000", "unit": "nM"}]}
{"smiles": "C[C@@H](NC(=O)c1cc(C(=O)N[C@@H](Cc2ccccc2)C(O)C(=O)NCCC2CCN(Cc3ccccc3)CC2)cc(N(C)S(C)(=O)=O)c1)c1ccc(F)cc1", "note": "(mixture of isomers)", "values": [{"measurement": "IC50", "setting": "[1]", "result": "< 1000", "unit": "nM"}]}
{"smiles": "C[C@@H](NC(=O)c1cc(C(=O)N[C@@H](Cc2ccccc2)[C@H](O)CNCC2CCN(Cc3ccccc3)CC2)cc(N(C)S(C)(=O)=O)c1)c1ccccc1", "values": [{"measurement": "IC50", "setting": "[2]", "result": 4000, "unit": "nM"}, {"measurement": "IC50", "setting": "[1]", "result": "< 1000", "unit": "nM"}]}
{"smiles": "CCCN(CCC)C(=O)c1cc(C(=O)N[C@@H](Cc2ccccc2)C(O)C(=O)NCC2CCN(Cc3ccccc3)CC2)cc([N+](=O)[O-])c1", "note": "(mixture of isomers)", "values": [{"measurement": "IC50", "setting": "[1]", "result": "< 1000", "unit": "nM"}]}
{"smiles": "C[C@@H](NC(=O)c1cc(C(=O)N[C@@H](Cc2ccccc2)[C@H](O)CNCC2CCN(Cc3ccccc3)CC2)cc(N(C)S(C)(=O)=O)c1)c1ccc(F)cc1", "values": [{"measurement": "IC50", "setting": "[2]", "result": 3230, "unit": "nM"}, {"measurement": "IC50", "setting": "[1]", "result": "< 1000", "unit": "nM"}]}
{"smiles": "CCCN(CCC)C(=O)c1cc(C(=O)N[C@@H](Cc2ccccc2)C(O)C(=O)NC2CCN(Cc3ccccc3)CC2)cc([N+](=O)[O-])c1", "note": "(mixture of isomers)", "values": [{"measurement": "IC50", "setting": "[1]", "result": "< 1000", "unit": "nM"}]}
{"smiles": "CC(C)C[C@H](NC(=O)c1cc(C(=O)N[C@H](C)c2ccc(F)cc2)cc(N(C)S(C)(=O)=O)c1)[C@@H](O)C[C@@H](C)C(=O)NCC1CCN(Cc2ccccc2)CC1", "values": [{"measurement": "IC50", "setting": "[2]", "result": 616, "unit": "nM"}, {"measurement": "IC50", "setting": "[1]", "result": "< 1000", "unit": "nM"}]}
{"smiles": "CCCN(CCC)C(=O)c1cc(C(=O)N[C@@H](Cc2ccccc2)[C@H](O)CNCCC2CCN(Cc3ccccc3)CC2)cc(N(C)S(C)(=O)=O)c1", "values": [{"measurement": "IC50", "setting": "[2]", "result": 2390, "unit": "nM"}, {"measurement": "IC50", "setting": "[1]", "result": "< 1000", "unit": "nM"}]}
{"smiles": "C[C@@H](NC(=O)c1cc(C(=O)N[C@@H](Cc2ccccc2)C(O)C(=O)NCCC2CCN(Cc3ccccc3)CC2)cc(N(C)S(C)(=O)=O)c1)c1ccccc1", "note": "(mixture of isomers)", "values": [{"measurement": "IC50", "setting": "[1]", "result": "< 1000", "unit": "nM"}]}
{"smiles": "C[C@@H](NC(=O)c1cc(C(=O)N[C@@H](Cc2ccccc2)[C@H](O)CNCCC2CCN(Cc3ccccc3)CC2)cc(N(C)S(C)(=O)=O)c1)c1ccc(F)cc1", "values": [{"measurement": "IC50", "setting": "[2]", "result": 222, "unit": "nM"}, {"measurement": "IC50", "setting": "[1]", "result": "< 1000", "unit": "nM"}]}
{"smiles": "C[C@@H](NC(=O)c1cc(C(=O)N[C@@H](Cc2ccccc2)[C@H](O)CNCCC2CCN(Cc3ccccc3)CC2)cc([N+](=O)[O-])c1)c1ccc(F)cc1", "values": [{"measurement": "IC50", "setting": "[2]", "result": 2680, "unit": "nM"}, {"measurement": "IC50", "setting": "[1]", "result": "< 1000", "unit": "nM"}]}
{"smiles": "C[C@@H](NC(=O)c1cc(C(=O)N[C@@H](Cc2ccccc2)[C@H](O)CNCCC2CCN(Cc3ccccc3)CC2)cc([N+](=O)[O-])c1)c1ccccc1", "values": [{"measurement": "IC50", "setting": "[2]", "result": 7020, "unit": "nM"}, {"measurement": "IC50", "setting": "[1]", "result": "< 1000", "unit": "nM"}]}
{"smiles": "C[C@@H](NC(=O)c1cc(C(=O)N[C@@H](Cc2ccccc2)[C@H](O)CNC2CCN(Cc3ccccc3)CC2)cc(N(C)S(C)(=O)=O)c1)c1ccc(F)cc1", "values": [{"measurement": "IC50", "setting": "[2]", "result": 771, "unit": "nM"}, {"measurement": "IC50", "setting": "[1]", "result": "< 1000", "unit": "nM"}]}
{"smiles": "CCCN(CCC)C(=O)c1cccc(C(=O)N[C@@H](Cc2ccccc2)[C@H](O)CNCCC2CCN(Cc3ccccc3)CC2)c1", "values": [{"measurement": "IC50", "setting": "[1]", "result": "< 1000", "unit": "nM"}]}
{"smiles": "C[C@@H](NC(=O)c1cc(C(=O)N[C@H](CO)Cc2ccccc2)cc(N(C)S(C)(=O)=O)c1)c1ccc(F)cc1", "values": [{"measurement": "IC50", "setting": "[2]", "result": 462, "unit": "nM"}, {"measurement": "IC50", "setting": "[1]", "result": "< 1000", "unit": "nM"}]}
{"smiles": "C[C@@H](NC(=O)c1cc(C(=O)N[C@@H](Cc2ccccc2)[C@H](O)CNCCC2CCN(Cc3ccccc3)CC2)cc(N(C)S(C)(=O)=O)c1)c1ccccc1", "values": [{"measurement": "Activity", "setting": "[5]", "result": 29, "unit": "%"}, {"measurement": "IC50", "setting": "[2]", "result": 567, "unit": "nM"}, {"measurement": "IC50", "setting": "[1]", "result": 98.7, "unit": "nM"}, {"measurement": "Activity", "setting": "[4]", "result": "Active"}]}
{"smiles": "CC(C)C[C@H](NC(=O)c1cc(C(=O)N[C@H](C)c2ccccc2)cc(N(C)S(C)(=O)=O)c1)[C@@H](O)C[C@@H](C)C(=O)NC1CCN(Cc2ccccc2)CC1", "values": [{"measurement": "IC50", "setting": "[2]", "result": 1540, "unit": "nM"}, {"measurement": "IC50", "setting": "[1]", "result": "< 1000", "unit": "nM"}]}
